Laboratory results reported in ChEMBL document CHEMBL3525967, “In vitro glucuronidation of the antibacterial triclocarban and its oxidative metabolites” (Drug Metab Dispos, 2012).

Experiments:
[1] = molecular target: T1, UDP-glucuronosyltransferase 1A3 (Homo sapiens, UniProt P35503); assay: Drug metabolism assessed as human UGT1A3-mediated glucuronidation expressed in baculovirus infected insect sf9 cells incubated for 5 mins prior to UDPGA addition measured after 5 to 30 mins by LC-UV analysis; type: ADME
T1 sequence (P35503 whole entry): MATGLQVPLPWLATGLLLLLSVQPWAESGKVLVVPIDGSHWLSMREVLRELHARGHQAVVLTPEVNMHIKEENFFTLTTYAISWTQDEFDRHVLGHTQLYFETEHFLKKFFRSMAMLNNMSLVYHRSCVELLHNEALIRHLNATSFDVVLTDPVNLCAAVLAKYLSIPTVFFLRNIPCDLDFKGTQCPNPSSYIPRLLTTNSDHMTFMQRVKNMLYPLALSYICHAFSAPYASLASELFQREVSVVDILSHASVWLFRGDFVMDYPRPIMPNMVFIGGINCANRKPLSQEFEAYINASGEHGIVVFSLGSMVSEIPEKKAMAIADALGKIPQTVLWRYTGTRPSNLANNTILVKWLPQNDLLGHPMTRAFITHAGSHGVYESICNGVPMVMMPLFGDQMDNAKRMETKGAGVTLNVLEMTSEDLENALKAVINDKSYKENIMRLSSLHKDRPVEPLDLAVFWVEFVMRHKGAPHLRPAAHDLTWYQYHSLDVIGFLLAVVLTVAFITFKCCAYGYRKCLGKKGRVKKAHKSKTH
Procedure, shortened: (§1)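 Microsomes or Sf-9 Supersomes (5 µg protein in 200 µL 100 mM potassium phosphate pH 7.4) pre-treated with alamethicin on ice 15 min; substrate 10 µM final (2% DMSO), MgCl2 and saccharolactone 10 mM each; 5 min preincubation at 37 °C, then UDPGA to start. Samples taken at 5, 10, 15, 30 min (or 2, 5, 10, 15 min) into ACN with internal standard; LC-UV-ESI-MS/MS.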

[2] = molecular target: T2, UDP-glucuronosyltransferase 1A9 (Homo sapiens, UniProt O60656); assay: Drug metabolism assessed as human UGT1A9-mediated glucuronidation expressed in baculovirus infected insect sf9 cells incubated for 5 mins prior to UDPGA addition measured after 5 to 30 mins by LC-UV analysis; type: ADME; procedure, shortened: as §1
T2 sequence (O60656 whole entry): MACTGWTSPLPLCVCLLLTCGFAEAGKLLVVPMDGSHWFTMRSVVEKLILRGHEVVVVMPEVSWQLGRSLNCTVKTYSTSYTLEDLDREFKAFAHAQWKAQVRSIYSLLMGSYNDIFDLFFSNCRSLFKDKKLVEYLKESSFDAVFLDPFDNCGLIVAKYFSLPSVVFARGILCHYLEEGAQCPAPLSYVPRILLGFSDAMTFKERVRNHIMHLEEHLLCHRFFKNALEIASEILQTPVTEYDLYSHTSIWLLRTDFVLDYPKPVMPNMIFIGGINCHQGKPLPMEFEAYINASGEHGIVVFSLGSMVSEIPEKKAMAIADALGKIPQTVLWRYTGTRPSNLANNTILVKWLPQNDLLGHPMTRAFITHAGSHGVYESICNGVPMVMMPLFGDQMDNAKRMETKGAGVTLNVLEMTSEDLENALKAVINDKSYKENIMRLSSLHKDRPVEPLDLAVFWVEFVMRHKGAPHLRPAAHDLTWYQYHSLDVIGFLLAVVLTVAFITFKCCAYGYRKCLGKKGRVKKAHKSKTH

[3] = molecular target: T3, UDP-glucuronosyltransferase 1A6 (Homo sapiens, UniProt P19224); assay: Drug metabolism assessed as human UGT1A6-mediated glucuronidation expressed in baculovirus infected insect sf9 cells incubated for 5 mins prior to UDPGA addition measured after 5 to 30 mins by LC-UV analysis; type: ADME; procedure, shortened: as §1
T3 sequence (P19224 whole entry): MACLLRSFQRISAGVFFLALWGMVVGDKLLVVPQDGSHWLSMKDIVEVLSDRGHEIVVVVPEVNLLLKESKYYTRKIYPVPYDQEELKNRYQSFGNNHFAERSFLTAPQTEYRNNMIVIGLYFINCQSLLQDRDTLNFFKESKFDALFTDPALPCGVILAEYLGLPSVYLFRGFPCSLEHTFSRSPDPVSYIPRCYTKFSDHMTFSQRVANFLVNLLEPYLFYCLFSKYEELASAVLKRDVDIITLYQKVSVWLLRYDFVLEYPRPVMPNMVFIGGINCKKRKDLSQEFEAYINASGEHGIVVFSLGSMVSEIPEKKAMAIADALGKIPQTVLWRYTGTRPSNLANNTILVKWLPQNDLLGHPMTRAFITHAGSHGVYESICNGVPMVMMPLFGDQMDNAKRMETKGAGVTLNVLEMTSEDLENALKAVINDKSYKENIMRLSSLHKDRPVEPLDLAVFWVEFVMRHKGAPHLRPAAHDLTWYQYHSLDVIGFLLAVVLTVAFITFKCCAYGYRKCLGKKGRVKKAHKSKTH

[4] = Drug metabolism in microsomes (unknown origin) assessed as retention time treated with 10 uM triclocarban by LC-UV-MS method; type: ADME, Microsome
[5] = Drug metabolism in B6C3F1 mouse liver microsomes assessed as glucuronidation incubated for 5 mins prior to UDPGA addition measured after 5 to 30 mins by LC-UV analysis; type: ADME; procedure, shortened: as §1
[6] = Drug metabolism in human kidney microsomes assessed as glucuronidation incubated for 5 mins prior to UDPGA addition measured after 5 to 30 mins by LC-UV analysis; type: ADME; procedure, shortened: as §1
[7] = Drug metabolism in cynomolgus monkey liver microsomes assessed as glucuronidation incubated for 5 mins prior to UDPGA addition measured after 5 to 30 mins by LC-UV analysis; type: ADME, Macaca fascicularis; procedure, shortened: as §1
[8] = Drug metabolism in human intestinal microsomes assessed as glucuronidation incubated for 5 mins prior to UDPGA addition measured after 5 to 30 mins by LC-UV analysis; type: ADME, Intestine, Microsome; procedure, shortened: as §1
[9] = molecular target: T4, UDP-glucuronosyltransferase 2B4 (Homo sapiens, UniProt P06133); assay: Drug metabolism assessed as human UGT2B4-mediated glucuronidation expressed in baculovirus infected insect sf9 cells incubated for 5 mins prior to UDPGA addition measured after 5 to 30 mins by LC-UV analysis; type: ADME; procedure, shortened: as §1
T4 sequence (P06133 whole entry): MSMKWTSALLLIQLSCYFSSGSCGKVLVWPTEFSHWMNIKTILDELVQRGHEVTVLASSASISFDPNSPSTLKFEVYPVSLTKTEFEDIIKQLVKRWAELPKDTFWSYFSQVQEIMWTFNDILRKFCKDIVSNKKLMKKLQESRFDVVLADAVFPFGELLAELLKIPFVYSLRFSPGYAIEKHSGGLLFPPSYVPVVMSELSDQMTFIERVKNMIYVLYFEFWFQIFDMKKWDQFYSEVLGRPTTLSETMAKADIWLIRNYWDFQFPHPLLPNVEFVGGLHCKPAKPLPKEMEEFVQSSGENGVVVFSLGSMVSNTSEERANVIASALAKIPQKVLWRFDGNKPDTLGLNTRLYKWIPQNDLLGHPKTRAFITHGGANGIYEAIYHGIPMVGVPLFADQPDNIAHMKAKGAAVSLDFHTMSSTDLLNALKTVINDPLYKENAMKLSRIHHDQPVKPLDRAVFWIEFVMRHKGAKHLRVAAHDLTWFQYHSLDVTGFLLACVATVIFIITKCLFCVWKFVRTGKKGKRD

[10] = Drug excretion in Sprague-Dawley rat urine assessed as 6-O-glucuronide-triclocarban formation at 1 mg/kg, po by LC-MS analysis; type: ADME, organism-based; set-up: dose 1 mg/kg, route oral; conditions: in vivo

Drug metabolism [1] [pmol/min/mg] | Drug metabolism [2] [pmol/min/mg] | Drug metabolism [3] | Retention_time [4] [min] | Drug metabolism [5] [pmol/min/mg] | Drug metabolism [6] [pmol/min/mg] | Drug metabolism [7] [pmol/min/mg] | Drug metabolism [8] [pmol/min/mg] | Drug metabolism [9] | Compound | Drug excretion [10]
390 | 1200 | metabolite_not_detected | 6.81 | 2600 | 5600 | 22800 | 5700 | metabolite_not_detected | O=C(Nc1ccc(Cl)c(Cl)c1)Nc1ccc(Cl)cc1O | 
410 | 2400 | metabolite_not_detected | 7.45 | 7900 | 7700 | 16300 | 3900 | metabolite_not_detected | O=C(Nc1ccc(Cl)cc1)Nc1cc(Cl)c(Cl)cc1O | 
540 | 840 | metabolite_not_detected | 4.61 | 14700 | 4200 | 9500 | 7100 | metabolite_not_detected | O=C(Nc1ccc(Cl)c(O)c1)Nc1ccc(Cl)c(Cl)c1 | 
 |  |  |  |  |  |  |  |  | O=C(Nc1ccc(Cl)cc1)Nc1ccc(Cl)c(Cl)c1 [TRICLOCARBAN] | metabolite_detected
